The source of these data is ChEMBL document CHEMBL1150125, “Antiplasmodial activity of alkaloids from various strychnos species” (J Nat Prod, 2002).

Data set [1] is described as follows: Selectivity index, ratio of IC50 for human HCT116 cells to IC50 for chloroquine-resistant Plasmodium falciparum W2/Indochina. Type of data set: toxicity, cell-based, HCT-116. The following applies: HCT116 cells versus Plasmodium falciparum W2/Indochina, read-out: Ratio IC50. In short, it runs like this: (§1)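 Selectivity index = IC50 in HCT-116 cells / IC50 in P. falciparum. Cell IC50: 5000 HCT-116 cells per well with drug, DMSO controls, 72 h incubation, then WST-1 for 30 min at 37 °C. Absorbance read against a cell-free blank and expressed as percent of control. Two independent experiments, each in triplicate, means ± SEM.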

In data set [2] the test system is Plasmodium falciparum. The data set can be described thus: Antiplasmodial activity against chloroquine-sensitive Plasmodium falciparum FCA 20/ Ghana by [3H]hypoxanthine uptake. Type of data set: functional, organism-based. In short, it runs like this:
(§2)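 Asexual erythrocytic stages kept in continuous culture (Trager and Jensen method). Each sample run as eight 4-fold dilutions, final 20 to 0.0012 µg/mL, in duplicate. IC50 and IC90 derived; number of independent experiments per value given separately.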

A short description of data set [3]: Selectivity index, ratio of IC50 for human HCT116 cells to IC50 for moderately chloroquine-resistant Plasmodium falciparum FCB1-R/Colombia. Type of data set: toxicity, cell-based, HCT-116. The following applies: HCT116 cells versus Plasmodium falciparum FCB1-R/Colombia, read-out: Ratio IC50. In a few lines:
as §1

Data set [4] concerns HCT-116. The data set can be described thus: Cytotoxicity against human HCT116 cells after 72 hrs by WST1 assay. The following applies: HCT-116, 72 h. The data set is classed as cell-based. In short, it runs like this:
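HCT-116 colon cancer cells were seeded at 5000 per well in medium containing the test drugs, with matched DMSO controls. After 72 h, WST-1 was added for 30 min at 37 °C. Absorbance was read against a cell-free medium plus WST-1 blank and expressed as percent of control. Two independent experiments were run, each in triplicate, and means ± SEM were calculated.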

In data set [5] the test system is Plasmodium falciparum. The data set can be described thus: Antiplasmodial activity against chloroquine-resistant Plasmodium falciparum W2/Indochina by [3H]hypoxanthine uptake. The data set is classed as functional, organism-based. In a few lines: as §2
In data set [6] the test system is Plasmodium falciparum. The data set can be described thus: Antiplasmodial activity against chloroquine-resistant Plasmodium falciparum FCB1-R/Colombia by [3H]hypoxanthine uptake. Type of data set: functional, organism-based. In a few lines:
as §2

Data set [7] can be described thus: Selectivity index, ratio of IC50 for human HCT116 cells to IC50 for chloroquine-sensitive Plasmodium falciparum FCA 20/ Ghana. The following applies: HCT116 cells versus Plasmodium falciparum FCA 20/Ghana, read-out: Ratio IC50. Type of data set: toxicity, cell-based, HCT-116. In short, it runs like this:
as §1

The test system of data set [8] is Plasmodium falciparum. The data set can be described thus: Antiplasmodial activity against chloroquine-sensitive Plasmodium falciparum FCA 20/ Ghana at 50 uM. The following applies: read-out: INH.
Setting [9] is: Plasmodium falciparum, FCA 20/ Ghana.
The mark [10] stands for this setting: Plasmodium falciparum, W2/Indochina.
Setting [11] is: Plasmodium falciparum, FCB1-R/Colombia.

As to `C/C=C1/CN2[C@@H](C3=C[C@@H]4[C@@H]5N(C3=O)c3ccccc3[C@@]53CCN5C/C(=C/CO)[C@@H]4C[C@H]53)C[C@@]34c5ccccc5N5C(=O)CC=C([C@H]1C[C@H]23)[C@H]54`, the selectivity ratio in data set [1] came out at 115; in data set [3] it was 78.3; in data set [7] it was 19.1. Further, the IC50 was 847 nM in data set [2] (setting [9]), 16200 nM in data set [4], 140 nM in data set [5] (setting [10]) and 207 nM in data set [6] (setting [11]). In addition, the IC90 in data set [2] (setting [9]) came out at 4350 nM; in data set [5] (setting [10]) it was 1350 nM; in data set [6] (setting [11]) it was 1470 nM.
Take `C/C=C1\CN2CC[C@]34c5ccccc5N5[C@H]3[C@@H]([C@H]3O[C@@H]5[C@]5(OC)[C@@H]6N3c3ccccc3[C@@]63CCN6C/C(=C\C)[C@@H]5C[C@H]63)[C@H]1C[C@H]24`: the selectivity ratio in data set [1] was 200; in data set [3], 15.9; in data set [7] it was 45.3. In addition, the IC50 in data set [2] (setting [9]) was 540 nM; in data set [4], 24500 nM; in data set [5] (setting [10]), 122 nM; in data set [6] (setting [11]), 1540 nM. Further, the results for the IC90 in data set [2] (setting [9]), in data set [5] (setting [10]) and in data set [6] (setting [11]) were 2530 nM, 2840 nM and 9520 nM, respectively.
As for `C/C=C1\CN2CC[C@]34c5ccccc5N5[C@@H]6O[C@H]([C@H]([C@H]53)[C@H]1C[C@H]24)N1c2ccccc2[C@]23CCN4C/C(=C/C)[C@H](C[C@H]42)[C@H]6[C@H]13` (stereo in doubt; 52) [MATOPENSINE], the values for the selectivity ratio in data set [1], in data set [3] and in data set [7] were 49.5, 33.1 and 9.59, respectively. Moreover, the IC50 in data set [2] turned out to be 1250 nM; in data set [4], 12000 nM; in data set [5] it was 243 nM; in data set [6] it was 362 nM. Besides, the IC90 in data set [2] is 6630 nM; in data set [5], 7740 nM; in data set [6], 4110 nM.
For `CC` [ETHANE], the inhibition at 50 µM in data set [8] is less than 30%.
In the case of `CC[C@H]1CN2CCC3c4ccc(O)c([C@@H]5CCCN5C)c4NC3[C@@H]2C[C@@H]1C[C@H]1c2[nH]c3ccccc3c2CCN1C` (stereo partly specified) [ISOSTRYCHNOPENTAMINE], the selectivity ratio in data set [1] amounted to 49.1; in data set [3], 71.8; in data set [7], 62.3. In addition, the IC50 in data set [2] (setting [9]) worked out at 120 nM; in data set [4] it was 7470 nM; in data set [5] (setting [10]), 152 nM; in data set [6] (setting [11]) it was 104 nM. For the same compound, the IC90 was found to be 450 nM in data set [2] (setting [9]), 628 nM in data set [5] (setting [10]) and 386 nM in data set [6] (setting [11]).
As for `C/C=C1/CN2CCc3c([nH]c4ccccc34)[C@@H]2C[C@@H]1C1=CN2c3ccccc3[C@@]34CCN5CC6=CCO[C@@H]1[C@@H]([C@H]23)[C@H]6C[C@H]54` [LONGICAUDATINE], the selectivity ratio in data set [1] amounted to 7.96; in data set [3] it was 8.81; in data set [7] it was 4.59. Besides, the IC50 in data set [2] (setting [9]) amounted to 986 nM; in data set [4], 4930 nM; in data set [5] (setting [10]), 569 nM; in data set [6] (setting [11]) it was 560 nM. Further, the IC90 is 3870 nM in data set [2] (setting [9]), 4830 nM in data set [5] (setting [10]) and 3640 nM in data set [6] (setting [11]).
As for `CC[C@H]1CN2CCC3c4ccccc4NC3[C@@H]2C[C@@H]1C[C@H]1NCCc2c1[nH]c1ccccc21` (stereo partly specified) [OCHROLIFUANINE A], the selectivity ratio in data set [1] is 32.8; in data set [3], 60.7; in data set [7], 136. In addition, the IC50 in data set [2] (setting [9]) came to 118 nM; in data set [4], 16100 nM; in data set [5] (setting [10]), 492 nM; in data set [6] (setting [11]), 266 nM. Besides, the 90% effect concentration (IC90) in data set [2] (setting [9]) was 495 nM; in data set [5] (setting [10]), 1380 nM; in data set [6] (setting [11]), 1020 nM.
`CC[C@H]1CN2CCC3c4ccccc4NC3[C@H]2C[C@@H]1C[C@@H]1NCCc2c1[nH]c1ccccc21` (stereo partly specified) [OCHROLIFUANINE E]: the selectivity ratio in data set [1] is 3; in data set [3], 8.12; in data set [7] it was 20.7. For the same compound, the concentration for half-maximal inhibition (IC50) turned out to be 276 nM in data set [2] (setting [9]), 5700 nM in data set [4], 1900 nM in data set [5] (setting [10]) and 702 nM in data set [6] (setting [11]). Besides, the IC90 in data set [2] (setting [9]) was 1490 nM; in data set [5] (setting [10]), 6760 nM; in data set [6] (setting [11]), 2420 nM.
Consider `O=C1C[C@@H]2OCC=C3CN4[C@@H](C5=C[C@@H]6[C@@H]7N(C5=O)c5ccccc5[C@@]75CCN7C/C(=C/CO)[C@@H]6C[C@H]75)C[C@]56c7ccccc7N1[C@H]5[C@@H]2[C@H]3C[C@H]46` [STRYCHNOGUCINE B], for which the selectivity ratio in data set [1] turned out to be 176; in data set [3] it was 28.3; in data set [7], 24.3. Moreover, the IC50 in data set [2] (setting [9]) was 617 nM; in data set [4] it was 15000 nM; in data set [5] (setting [10]), 85 nM; in data set [6] (setting [11]), 529 nM. In addition, the figures for the IC90 in data set [2] (setting [9]), in data set [5] (setting [10]) and in data set [6] (setting [11]) were 3790 nM, 358 nM and 2240 nM, respectively.
